Source: PubChem
Hits are enriched below; roughly 5.2% of the tested compounds scored in any of these assays.
ZTA DNA inh – ZTA (EBV) inhibition in EBNA-1 counter-screen; ZTA-DNA binding, fluorescence polarization; AID 2234; P03206; inhibition, % at 11 µM; 320,000 tested, 0.15% active; in the data active = inhibition above about 33%
Target sequence (P03206 whole entry, looked up): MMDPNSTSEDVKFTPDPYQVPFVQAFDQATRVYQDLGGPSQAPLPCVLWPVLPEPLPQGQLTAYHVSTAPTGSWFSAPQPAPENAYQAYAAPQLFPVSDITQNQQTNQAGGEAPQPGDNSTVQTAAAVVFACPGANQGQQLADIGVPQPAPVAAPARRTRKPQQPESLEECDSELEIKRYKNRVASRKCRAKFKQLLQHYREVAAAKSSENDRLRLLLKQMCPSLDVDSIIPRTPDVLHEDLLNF
PfM18AAP inh – PfM18AAP enzyme inhibition. inhibition, % at 7.35 µM. recombinant PfM18AAP, H-Glu-NHMec fluorogenic cleavage. 290,000 tested, 1.2% active. AID 1822;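 active = inhibition above the campaign mean inhibition over all tested compounds plus 3 SD, cut at about 28% in these data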
NS3 helicase inh – blocks Hepatitis C virus NS3 helicase unwinding. NS3 helicase DNA unwinding, Cy5 molecular beacon fluorescence. inhibition, % at 10.9 µM. 290,000 tested, 0.56% active;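 active = inhibition above the mean of all tested compounds plus 3 SD, set per campaign, cut at about 35% in these data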
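Material: hepatitis C virus NS3 helicase domain fragment enzyme; measured by: Cy5 fluorescence, 0 and 60 min reads; control set: DMSO and thioflavine S; incubation: 60 min unwinding reaction at 25 °C after ATP addition; read-out basis: % inhibition from 60/0 min fluorescence ratio, DMSO 0%, thioflavine S 100%; repeats: singlicate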
ALR inh – human ALR oxidase inhibition via reduced H2O2 | P55789 | purified ALR, DTT oxidation, H2O2 HRP-luminol luminescence | inhibition, % (concentration not given with the values) | 290,000 tested, 3.8% active | AID 485317;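 active = mean replicate inhibition above about 79%, with every replicate also reaching it, limit read from the data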
Target sequence (P55789 whole entry, looked up): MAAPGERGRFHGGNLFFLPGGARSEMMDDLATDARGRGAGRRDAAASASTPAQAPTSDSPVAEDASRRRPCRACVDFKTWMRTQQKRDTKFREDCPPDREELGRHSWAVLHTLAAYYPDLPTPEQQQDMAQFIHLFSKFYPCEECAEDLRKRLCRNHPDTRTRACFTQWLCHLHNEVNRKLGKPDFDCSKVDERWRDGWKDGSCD
HCV core dimer – HCV core protein dimerization inhibition. TR-FRET GST/Flag-core106 dimerization, 1536-well. inhibition, % at 5 µM. 300,000 tested, 0.33% active;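 active = inhibition above the mean of all tested compounds plus 3 SD, set per screening campaign, cut at about 45% in these data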
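Test system: GST/Flag-tagged HCV core106 proteins; Medium: KF-containing HEPES buffer, pH 7.45, DTT, CHAPS, BSA; Times: compound-protein-antibody incubation 4 h at 22.5 °C; Detection: TR-FRET 671 and 617 nm emission; Benchmarks: wells lacking GST-core106 and wells with excess unlabelled core106.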
EBNA-1 inh – blocks EBNA-1 binding to DNA; EBNA-1 DNA binding, fluorescence polarization; inhibition, % at 14.8 µM; 300,000 tested, 0.34% active; AID 1950; in the data active = inhibition above about 28%
Each line names hits and unclear results; the compound was inactive in the other large screens.

Cc1ccc(-c2csc3nc[nH]c(=S)c23)cc1	ALR inh 96.6
O=C(NCc1cccnc1)c1ccc(COc2ccccc2Cl)cc1	ALR inh 98
COc1cc(/C=C(\CC(=O)O)c2nc3ccccc3s2)cc(OC)c1O	ALR inh 100
O=C(O)CCc1nnc(SCC(=O)Nc2ccc(Br)cc2)[nH]c1=O	none
Cc1ccc(C2C3=C(CC(C)(C)CC3=O)Nc3onc(C)c32)cc1 (stereo not given)	none (no result: ALR inh)
O=[N+]([O-])c1cc(S(=O)(=O)O)cc([N+](=O)[O-])c1NN(c1ccccc1)c1ccccc1	ALR inh 99
C=CCOc1ccc(C(=O)c2ccccc2)c(OCC(=O)NC2(C#N)CCCC2)c1	none
Cn1c(N)c(C(=O)COC(=O)c2ccccc2C(=O)c2ccc(Cl)c([N+](=O)[O-])c2)c(=O)n(C)c1=O	none (no result: ZTA DNA inh, PfM18AAP inh, NS3 helicase inh, HCV core dimer, EBNA-1 inh)
O=C(NCCc1ccc(F)cc1)N[C@@H](Cc1ccccc1)C(=O)O	none
CC(=O)Nc1ccc(N=Cc2nc(-c3ccc(C)cc3)oc2O)cc1	HCV core dimer 65
CCOC(=O)N1CCN(C(=O)CCCn2c(=S)[nH]c3ccsc3c2=O)CC1	ALR inh 95
COc1ccc(-n2c(-c3cnccn3)n[nH]c2=S)cc1	ALR inh 90
CCN1C(=O)CC(C(=O)NC)SC1=Nc1cc(Cl)c(O)c(Cl)c1 (stereo not given)	ALR inh 98.9
CC(OC(=O)/C=C/c1ccco1)C(=O)NC1CCCCC1C (stereo not given)	none (no result: PfM18AAP inh, NS3 helicase inh, HCV core dimer, EBNA-1 inh)
O=C(N/N=C/c1coc2ccccc2c1=O)c1cc(Br)c(O)c(Br)c1	ALR inh 98 (no result: ZTA DNA inh, HCV core dimer, EBNA-1 inh)
COc1ccc(C(NC(C)=O)c2cc(Cl)c3cccnc3c2O)cc1OC (stereo not given)	none
O=C(CCN1Cc2ccccc2C1)c1ccc2c(c1)OCCO2	none
COc1ccc(N2CCN(C(CNC(=O)C(=O)NCCCn3ccnc3)c3ccco3)CC2)cc1 (stereo not given)	ALR inh 83
O=C1NCCCc2c1oc1ccc(O)cc21	ALR inh 99
Cc1nc([N+](=O)[O-])c(Br)n1CC(=O)c1ccc(Cl)cc1	ALR inh 97
COc1cc(OC)c(C(=O)OCC(=O)N2CCOCC2)cc1OC	none (no result: ALR inh)
O=C(NC1=NCCS1)c1sc2cc(F)ccc2c1Cl	ALR inh 99
COc1ccccc1CN(C(=O)CNC(=O)c1ccco1)C(C(=O)NCC1CCCO1)c1ccc(OC)c(OC)c1 (stereo not given)	none
O/N=C/c1ccc2cccc(OCc3ccccc3)c2n1	none
CCOC(=O)c1c(C)oc2c1cc(O)c1ccccc12	none
COc1cccc(-c2ncc3ccccc3c2COC(=O)c2ccc(C(C)(C)C)cc2)c1	none (no result: PfM18AAP inh, NS3 helicase inh, HCV core dimer, EBNA-1 inh)
Cc1ccc2c(c1)C1CN(C)CCC1N2S(=O)(=O)c1ccccc1F (stereo not given)	none (no result: PfM18AAP inh, NS3 helicase inh, ALR inh, HCV core dimer, EBNA-1 inh)
Cc1ccc2nc(-c3cccnc3)c(Nc3ccccc3C)n2c1	ALR inh 82
N=C(N)SCCc1cccc(CCSC(=N)N)c1	ALR inh 98 (no result: PfM18AAP inh, NS3 helicase inh)
CCc1c(O)nc(SCC(=O)Nc2cc(C)on2)n(-c2ccccc2)c1=O	ALR inh 96.9
COc1cc(/C=N/NC(=O)CCC(=O)NC2CCCCC2)ccc1C	none
CC(=O)Nc1ccc(-c2csc(Nc3ccc(Cl)cn3)n2)cc1	none (no result: ALR inh)
CSCCC(NC(=O)c1cccc(C)c1)C(=O)NNC(=O)c1cccs1 (stereo not given)	none (no result: ZTA DNA inh, PfM18AAP inh, NS3 helicase inh, HCV core dimer, EBNA-1 inh)
COC(=O)c1ccc(C2/C(=C(\O)c3ccc4c(c3)OCCO4)C(=O)C(=O)N2CCCN2CCOCC2)cc1 (stereo not given)	none
CC(=O)Nc1ccc(S(=O)(=O)N(C)CC(=O)N2CCN(C(=O)c3ccco3)CC2)cc1	none (no result: ZTA DNA inh, PfM18AAP inh, NS3 helicase inh, HCV core dimer, EBNA-1 inh)
COc1ccc(CCNC(=O)/C=C/c2ccco2)cc1OC	none
CCCCC1=CC2=C(c3ccco3)C(=O)C(C)(OC(=O)c3ccc(OC)cc3)C(=O)C2=CN1c1ccc(OC)cc1 (stereo not given)	HCV core dimer 58 (no result: PfM18AAP inh, NS3 helicase inh)
CCNc1nc(NCC)nc(NS(=O)(=O)c2ccc(N)cc2)n1	none
CC(=O)Nc1ccc(C(=O)N/C(=C\c2ccccc2)C(=O)Nc2cccc(C(=O)O)c2)cc1	none
